{"source": "ChEMBL document CHEMBL1255417", "about": "“Correlation between in vitro activity of posaconazole and in vivo efficacy against Rhizopus oryzae infection in mice” (Antimicrob Agents Chemother, 2010)", "key": {"Rhizopus arrhizus [1]": {"system": "Rhizopus arrhizus", "assay": "Antifungal activity against drug-susceptible Rhizopus oryzae UTHSC 06-3827 at 5 ug by disk diffusion assay", "type": "functional", "conditions": "read-out: DIZ", "in_short": "(§1)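 Neo-Sensitabs tablet diffusion on Mueller-Hinton agar, run per the mould guidelines. Tablets are 9 mm in diameter and carry 5 ug posaconazole. The read-out is the inhibition zone diameter in mm.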"}, "Rhizopus arrhizus [2]": {"system": "Rhizopus arrhizus", "assay": "Antifungal activity against drug-intermediate Rhizopus oryzae UTHSC 05-114 after 24 to 48 hrs", "type": "functional"}, "Rhizopus arrhizus [3]": {"system": "Rhizopus arrhizus", "assay": "Antifungal activity against drug-intermediate Rhizopus oryzae UTHSC 05-3032 infected in OF1 mouse assessed as increase in mouse survival at 20-30 mg/kg, po bid treated 24 hrs after fungal infection", "type": "functional, organism-based", "in_short": "(§2)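 Survival model in male OF1 mice, 30 g. Mice were immunosuppressed 1 day before infection with cyclophosphamide 200 mg/kg i.p. plus 5-fluorouracil 150 mg/kg i.v., then infected i.v. via lateral tail vein with 2 × 10^4 CFU in 0.2 ml saline. Oral gavage at 10, 20 or 30 mg/kg BID began 24 h post-challenge for 7 days. Ceftazidime 5 mg/day s.c. was given days 1–7. Groups of 10 were checked daily for 20 days; untreated controls.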"}, "Rhizopus arrhizus [4]": {"system": "Rhizopus arrhizus", "assay": "Antifungal activity against drug-susceptible Rhizopus oryzae UTHSC 04-1613 after 24 to 48 hrs", "type": "functional", "in_short": "(§3)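 Minimum fungicidal concentration: 20 µl from each microdilution well showing complete inhibition (optically clear) plated on potato dextrose agar, incubated 35°C for 24 to 48 h; MFC taken as lowest drug concentration giving no growth.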"}, "Rhizopus arrhizus [5]": {"system": "Rhizopus arrhizus", "assay": "Antifungal activity against drug-susceptible Rhizopus oryzae UTHSC 04-2159 at 5 ug by disk diffusion assay", "type": "functional", "conditions": "read-out: DIZ", "in_short": "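Neo-Sensitabs tablet diffusion on Mueller-Hinton agar, following guidelines for molds; 9 mm tablets containing 5 µg posaconazole; inhibition zone diameter measured in mm; zone breakpoints applied at 24 h.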"}, "Rhizopus arrhizus [6]": {"system": "Rhizopus arrhizus", "assay": "Antifungal activity against drug-intermediate Rhizopus oryzae UTHSC 04-3109 infected in OF1 mouse assessed as increase in mouse survival at 20-30 mg/kg, po bid treated 24 hrs after fungal infection", "type": "functional, organism-based", "in_short": "as §2"}, "Rhizopus arrhizus [7]": {"system": "Rhizopus arrhizus", "assay": "Antifungal activity against drug-susceptible Rhizopus oryzae UTHSC 03-112 by broth microdilution method", "type": "functional", "in_short": "(§4)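 Broth microdilution MIC in µg/ml, run per the CLSI (formerly NCCLS) guideline for filamentous fungi, M38-A2.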"}, "Rhizopus arrhizus [8]": {"system": "Rhizopus arrhizus", "assay": "Antifungal activity against drug-intermediate Rhizopus oryzae UTHSC 05-3032 infected in OF1 mouse assessed as reduction in brain fungal load at 10-30 mg/kg, po bid treated 24 hrs after fungal infection", "type": "functional, organism-based", "in_short": "(§5)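 Tissue burden in immunosuppressed male OF1 mice, using cyclophosphamide 200 mg/kg i.p. plus 5-fluorouracil 150 mg/kg i.v. on day −1. Mice received 2 × 10^4 CFU i.v. by tail vein, then oral gavage at 10, 20 or 30 mg/kg BID from 24 h post-challenge, with ceftazidime cover; untreated controls. Groups of 10 were killed on day 4. Kidneys and brains were homogenized in 2 ml saline, serially diluted 10-fold, plated on PDA and counted after 24 h at 35°C.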"}, "Rhizopus arrhizus [9]": {"system": "Rhizopus arrhizus", "assay": "Antifungal activity against drug-susceptible Rhizopus oryzae UTHSC 06-4035 at 5 ug by disk diffusion assay", "type": "functional", "conditions": "read-out: DIZ", "in_short": "as §1"}, "Rhizopus arrhizus [10]": {"system": "Rhizopus arrhizus", "assay": "Antifungal activity against drug-intermediate Rhizopus oryzae UTHSC 03-285 by broth microdilution method", "type": "functional", "in_short": "as §4"}, "Rhizopus arrhizus [11]": {"system": "Rhizopus arrhizus", "assay": "Antifungal activity against drug-intermediate Rhizopus oryzae UTHSC 07-365 infected in OF1 mouse assessed as reduction in kidney fungal load at 10-30 mg/kg, po bid treated 24 hrs after fungal infection", "type": "functional, organism-based", "in_short": "as §5"}, "Rhizopus arrhizus [12]": {"system": "Rhizopus arrhizus", "assay": "Antifungal activity against drug-susceptible Rhizopus oryzae UTHSC 05-1502 by broth microdilution method", "type": "functional", "in_short": "(§6)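 CLSI broth microdilution for filamentous fungi (M38-A2); MIC recorded in µg/ml against clinical isolates; breakpoints applied at 24 h.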"}, "Rhizopus arrhizus [13]": {"system": "Rhizopus arrhizus", "assay": "Antifungal activity against drug-susceptible Rhizopus oryzae UTHSC 06-3827 by broth microdilution method", "type": "functional", "in_short": "(§7)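 Posaconazole MIC in ug/ml, determined by broth microdilution following the CLSI guidelines for moulds (M38-A2).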"}, "Rhizopus arrhizus [14]": {"system": "Rhizopus arrhizus", "assay": "Antifungal activity against drug-susceptible Rhizopus oryzae UTHSC 05-3132 by broth microdilution method", "type": "functional", "in_short": "as §7"}, "Rhizopus arrhizus [15]": {"system": "Rhizopus arrhizus", "assay": "Antifungal activity against drug-susceptible Rhizopus oryzae UTHSC 03-2970 after 24 to 48 hrs", "type": "functional"}, "Rhizopus arrhizus [16]": {"system": "Rhizopus arrhizus", "assay": "Antifungal activity against drug-susceptible Rhizopus oryzae UTHSC 02-2882 infected in OF1 mouse assessed as reduction in brain fungal load at 10-30 mg/kg, po bid treated 24 hrs after fungal infection", "type": "functional, organism-based", "in_short": "as §5"}, "Rhizopus arrhizus [17]": {"system": "Rhizopus arrhizus", "assay": "Antifungal activity against drug-susceptible Rhizopus oryzae UTHSC 2868 at 5 ug by disk diffusion assay", "type": "functional", "conditions": "read-out: DIZ"}, "Rhizopus arrhizus [18]": {"system": "Rhizopus arrhizus", "assay": "Antifungal activity against drug-susceptible Rhizopus oryzae UTHSC 04-443 by broth microdilution method", "type": "functional", "in_short": "as §6"}, "Rhizopus arrhizus [19]": {"system": "Rhizopus arrhizus", "assay": "Antifungal activity against drug-susceptible Rhizopus oryzae UTHSC 03-112 after 24 to 48 hrs", "type": "functional"}, "Rhizopus arrhizus [20]": {"system": "Rhizopus arrhizus", "assay": "Antifungal activity against drug-susceptible Rhizopus oryzae UTHSC 06-1301 at 5 ug by disk diffusion assay", "type": "functional", "conditions": "read-out: DIZ", "in_short": "as §1"}, "Rhizopus arrhizus [21]": {"system": "Rhizopus arrhizus", "assay": "Antifungal activity against drug-susceptible Rhizopus oryzae UTHSC 02-2882 infected in OF1 mouse assessed as increase in mouse survival at 20-30 mg/kg, po bid treated 24 hrs after fungal infection", "type": "functional, organism-based", "in_short": "as §2"}, "Rhizopus arrhizus [22]": {"system": "Rhizopus arrhizus", "assay": "Antifungal activity against drug-susceptible Rhizopus oryzae UTHSC 06-89 infected in OF1 mouse assessed as reduction in brain fungal load at 10-30 mg/kg, po bid", "type": "functional, organism-based"}, "Rhizopus arrhizus [23]": {"system": "Rhizopus arrhizus", "assay": "Antifungal activity against drug-susceptible Rhizopus oryzae UTHSC 05-2975 by broth microdilution method", "type": "functional", "in_short": "as §7"}, "Rhizopus arrhizus [24]": {"system": "Rhizopus arrhizus", "assay": "Antifungal activity against drug-susceptible Rhizopus oryzae UTHSC 03-3110 after 24 to 48 hrs", "type": "functional", "in_short": "as §3"}, "Rhizopus arrhizus [25]": {"system": "Rhizopus arrhizus", "assay": "Antifungal activity against drug-susceptible Rhizopus oryzae UTHSC 05-1817 by broth microdilution method", "type": "functional", "in_short": "as §6"}, "Rhizopus arrhizus [26]": {"system": "Rhizopus arrhizus", "assay": "Antifungal activity against drug-intermediate Rhizopus oryzae UTHSC 04-3109 by broth microdilution method", "type": "functional", "in_short": "as §4"}, "Rhizopus arrhizus [27]": {"system": "Rhizopus arrhizus", "assay": "Antifungal activity against drug-susceptible Rhizopus oryzae UTHSC 04-278 after 24 to 48 hrs", "type": "functional", "in_short": "as §3"}, "Rhizopus arrhizus [28]": {"system": "Rhizopus arrhizus", "assay": "Antifungal activity against drug-susceptible Rhizopus oryzae UTHSC 06-1080 by broth microdilution method", "type": "functional", "in_short": "as §7"}, "Rhizopus arrhizus [29]": {"system": "Rhizopus arrhizus", "assay": "Antifungal activity against drug-susceptible Rhizopus oryzae UTHSC 06-4336 by broth microdilution method", "type": "functional", "in_short": "as §7"}, "Rhizopus arrhizus [30]": {"system": "Rhizopus arrhizus", "assay": "Antifungal activity against drug-susceptible Rhizopus oryzae UTHSC 02-2882 by broth microdilution method", "type": "functional", "in_short": "as §4"}, "Rhizopus arrhizus [31]": {"system": "Rhizopus arrhizus", "assay": "Antifungal activity against drug-susceptible Rhizopus oryzae UTHSC 04-1613 by broth microdilution method", "type": "functional", "in_short": "as §6"}, "Rhizopus arrhizus [32]": {"system": "Rhizopus arrhizus", "assay": "Antifungal activity against drug-susceptible Rhizopus oryzae UTHSC 412-546 at 5 ug by disk diffusion assay", "type": "functional", "conditions": "read-out: DIZ"}, "Rhizopus arrhizus [33]": {"system": "Rhizopus arrhizus", "assay": "Antifungal activity against drug-susceptible Rhizopus oryzae UTHSC 03-1826 after 24 to 48 hrs", "type": "functional"}, "Rhizopus arrhizus [34]": {"system": "Rhizopus arrhizus", "assay": "Antifungal activity against drug-susceptible Rhizopus oryzae UTHSC 04-2459 by broth microdilution method", "type": "functional", "in_short": "as §6"}, "Rhizopus arrhizus [35]": {"system": "Rhizopus arrhizus", "assay": "Antifungal activity against drug-intermediate Rhizopus oryzae UTHSC 07-365 after 24 to 48 hrs", "type": "functional"}}, "note": "Active and inactive are the calls of the source. The rule behind the calls is not given here."}
{"molecule": "CC[C@@H]([C@H](C)O)n1ncn(-c2ccc(N3CCN(c4ccc(OC[C@@H]5CO[C@@](Cn6cncn6)(c6ccc(F)cc6F)C5)cc4)CC3)cc2)c1=O", "note": "[POSACONAZOLE]", "values": [{"measurement": "zone of inhibition at 5 µg/disc", "setting": "Rhizopus arrhizus [1]", "result": 18, "unit": "mm"}, {"measurement": "MFC", "setting": "Rhizopus arrhizus [2]", "result": 16, "unit": "µg/mL"}, {"measurement": "Activity", "setting": "Rhizopus arrhizus [3]", "result": "Active"}, {"measurement": "MFC", "setting": "Rhizopus arrhizus [4]", "result": 0.5, "unit": "µg/mL"}, {"measurement": "zone of inhibition at 5 µg/disc", "setting": "Rhizopus arrhizus [5]", "result": 20, "unit": "mm"}, {"measurement": "Activity", "setting": "Rhizopus arrhizus [6]", "result": "Active"}, {"measurement": "MIC", "setting": "Rhizopus arrhizus [7]", "result": 0.5, "unit": "µg/mL"}, {"measurement": "Activity", "setting": "Rhizopus arrhizus [8]", "result": "inactive"}, {"measurement": "zone of inhibition at 5 µg/disc", "setting": "Rhizopus arrhizus [9]", "result": 17, "unit": "mm"}, {"measurement": "MIC", "setting": "Rhizopus arrhizus [10]", "result": 2, "unit": "µg/mL"}, {"measurement": "Activity", "setting": "Rhizopus arrhizus [11]", "result": "Active"}, {"measurement": "MIC", "setting": "Rhizopus arrhizus [12]", "result": 0.5, "unit": "µg/mL"}, {"measurement": "MIC", "setting": "Rhizopus arrhizus [13]", "result": 1, "unit": "µg/mL"}, {"measurement": "MIC", "setting": "Rhizopus arrhizus [14]", "result": 0.5, "unit": "µg/mL"}, {"measurement": "MFC", "setting": "Rhizopus arrhizus [15]", "result": 4, "unit": "µg/mL"}, {"measurement": "Activity", "setting": "Rhizopus arrhizus [16]", "result": "Active"}, {"measurement": "zone of inhibition at 5 µg/disc", "setting": "Rhizopus arrhizus [17]", "result": 19, "unit": "mm"}, {"measurement": "MIC", "setting": "Rhizopus arrhizus [18]", "result": 0.5, "unit": "µg/mL"}, {"measurement": "MFC", "setting": "Rhizopus arrhizus [19]", "result": 1, "unit": "µg/mL"}, {"measurement": "zone of inhibition at 5 µg/disc", "setting": "Rhizopus arrhizus [20]", "result": 25, "unit": "mm"}, {"measurement": "Activity", "setting": "Rhizopus arrhizus [21]", "result": "Active"}, {"measurement": "Activity", "setting": "Rhizopus arrhizus [22]", "result": "Active"}, {"measurement": "MIC", "setting": "Rhizopus arrhizus [23]", "result": 1, "unit": "µg/mL"}, {"measurement": "MFC", "setting": "Rhizopus arrhizus [24]", "result": 1, "unit": "µg/mL"}, {"measurement": "MIC", "setting": "Rhizopus arrhizus [25]", "result": 0.25, "unit": "µg/mL"}, {"measurement": "MIC", "setting": "Rhizopus arrhizus [26]", "result": 2, "unit": "µg/mL"}, {"measurement": "MFC", "setting": "Rhizopus arrhizus [27]", "result": "> 16", "unit": "µg/mL"}, {"measurement": "MIC", "setting": "Rhizopus arrhizus [28]", "result": 1, "unit": "µg/mL"}, {"measurement": "MIC", "setting": "Rhizopus arrhizus [29]", "result": 0.5, "unit": "µg/mL"}, {"measurement": "MIC", "setting": "Rhizopus arrhizus [30]", "result": 0.25, "unit": "µg/mL"}, {"measurement": "MIC", "setting": "Rhizopus arrhizus [31]", "result": 0.5, "unit": "µg/mL"}, {"measurement": "zone of inhibition at 5 µg/disc", "setting": "Rhizopus arrhizus [32]", "result": 15, "unit": "mm"}, {"measurement": "MFC", "setting": "Rhizopus arrhizus [33]", "result": 0.5, "unit": "µg/mL"}, {"measurement": "MIC", "setting": "Rhizopus arrhizus [34]", "result": 1, "unit": "µg/mL"}, {"measurement": "MFC", "setting": "Rhizopus arrhizus [35]", "result": 16, "unit": "µg/mL"}]}
